ChEMBL document CHEMBL3102840, “Synthesis and anti-proliferative activity of aromatic substituted 5-((1-benzyl-1H-indol-3-yl)methylene)-1,3-dimethylpyrimidine-2,4,6(1H,3H,5H)-trione analogs against human tumor cell lines” (2014)

Assays:
Format in all cases: functional
[1] = Cytotoxicity against human NCI-ADR-RES cells after 48 hrs by SRB assay
Summary of the method: (§1)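 Five-dose run from the sixty-line panel, at 10−4, 10−5, 10−6, 10−7 and 10−8 M. SRB-stain OD is read just before compound addition, after 48 hrs of exposure, and in vehicle controls, giving percentage growth; negative growth indicates cytotoxicity. GI50 is the concentration giving 50% reduction in net protein increase versus control cells. LC50 is the concentration lethal to 50% of cells.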

HOP-62 = test: Cytotoxicity against human HOP62 cells after 48 hrs by SRB assay; settings: HOP-62, 48 h; summary of the method: as §1
IGROV-1 = test: Cytotoxicity against human IGROV1 cells after 48 hrs by SRB assay; settings: IGROV-1, 48 h; summary of the method: as §1
NCI-H23 = test: Cytotoxicity against human NCI-H23 cells after 48 hrs by SRB assay; settings: NCI-H23, 48 h; summary of the method: as §1
SR = test: Cytotoxicity against human SR cells after 48 hrs by SRB assay; summary of the method: as §1
786-0 = test: Cytotoxicity against human 786-0 cells after 48 hrs by SRB assay; settings: 786-0, 48 h; summary of the method: as §1
[2] = Cytotoxicity against human OVCAR5 cells after 48 hrs by SRB assay; settings: OVCAR-5, 48 h; summary of the method: as §1
COLO 205 = test: Cytotoxicity against human COLO205 cells after 48 hrs by SRB assay; settings: COLO 205, 48 h; summary of the method: as §1
NCI-H226 [3] = test: Cytotoxicity against human NCI-H226 cells after 48 hrs by SRB assay; settings: NCI-H226, 48 h; summary of the method: as §1
HCT-116 = test: Cytotoxicity against human HCT116 cells after 48 hrs by SRB assay; settings: HCT-116, 48 h; summary of the method: as §1
MDA-MB-468 [4] = test: Cytotoxicity against human MDA-MB-468 cells assessed as growth inhibition at 10 uM after 48 hrs by SRB assay; settings: MDA-MB-468, 48 h, read-out: GI
Summary of the method: (§2)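 Single-dose screen at 10µM across the sixty-cell-line panel. Percentage growth is derived from SRB-stain OD taken just before compound exposure, after 48 hrs exposure, and in vehicle-treated controls. Negative values indicate cytotoxicity.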

UACC-62 = test: Cytotoxicity against human UACC62 cells after 48 hrs by SRB assay; settings: UACC-62, 48 h; summary of the method: as §1
MDA-MB-468 [5] = test: Cytotoxicity against human MDA-MB-468 cells after 48 hrs by SRB assay; settings: MDA-MB-468, 48 h; summary of the method: as §1
SW-620 = test: Cytotoxicity against human SW620 cells after 48 hrs by SRB assay; settings: SW-620, 48 h; summary of the method: as §1
LOX IMVI = test: Cytotoxicity against human LOXIMVI cells after 48 hrs by SRB assay; summary of the method: as §1
A498 [6] = test: Cytotoxicity against human A498 cells assessed as growth inhibition at 10 uM after 48 hrs by SRB assay; settings: A498, 48 h, read-out: GI; summary of the method: as §2
SK-MEL-2 = test: Cytotoxicity against human SK-MEL-2 cells after 48 hrs by SRB assay; settings: SK-MEL-2, 48 h; summary of the method: as §1
BT-549 = test: Cytotoxicity against human BT549 cells after 48 hrs by SRB assay; settings: BT-549, 48 h; summary of the method: as §1
A498 [7] = test: Cytotoxicity against human A498 cells after 48 hrs by SRB assay; settings: A498, 48 h; summary of the method: as §1
TK-10 [8] = test: Cytotoxicity against human TK10 cells after 48 hrs by SRB assay; settings: TK-10, 48 h; summary of the method: as §1
T47D = test: Cytotoxicity against human T47D cells after 48 hrs by SRB assay; summary of the method: as §1
[9] = Cytotoxicity against human OVCAR5 cells assessed as growth inhibition at 10 uM after 48 hrs by SRB assay; settings: OVCAR-5, 48 h, read-out: GI; summary of the method: as §2
K562 = test: Cytotoxicity against human K562 cells after 48 hrs by SRB assay; settings: K562, 48 h, read-out: LC50 (the source's name); summary of the method: as §1
NCI-H226 [10] = test: Cytotoxicity against human NCI-H226 cells assessed as growth inhibition at 10 uM after 48 hrs by SRB assay; settings: NCI-H226, 48 h, read-out: GI; summary of the method: as §2
SF-295 = test: Cytotoxicity against human SF295 cells after 48 hrs by SRB assay; settings: SF-295, 48 h; summary of the method: as §1
SN12C = test: Cytotoxicity against human SN12C cells after 48 hrs by SRB assay; summary of the method: as §1
SNB-19 = test: Cytotoxicity against human SNB19 cells after 48 hrs by SRB assay; settings: SNB-19, 48 h; summary of the method: as §1
[11] = Cytotoxicity against human UACC257 cells after 48 hrs by SRB assay; settings: UACC-257, 48 h; summary of the method: as §1
OVCAR-8 = test: Cytotoxicity against human OVCAR8 cells after 48 hrs by SRB assay; settings: OVCAR-8, 48 h; summary of the method: as §1
TK-10 [12] = test: Cytotoxicity against human TK10 cells assessed as growth inhibition at 10 uM after 48 hrs by SRB assay; settings: TK-10, 48 h, read-out: GI; summary of the method: as §2
SK-OV-3 = test: Cytotoxicity against human SKOV3 cells after 48 hrs by SRB assay; settings: SK-OV-3, 48 h; summary of the method: as §1
SK-MEL-5 = test: Cytotoxicity against human SK-MEL-5 cells after 48 hrs by SRB assay; settings: SK-MEL-5, 48 h; summary of the method: as §1
RXF 393 = test: Cytotoxicity against human RXF393 cells after 48 hrs by SRB assay; settings: RXF 393, 48 h; summary of the method: as §1
MDA-MB-435 = test: Cytotoxicity against human MDA-MB-435 cells after 48 hrs by SRB assay; settings: MDA-MB-435, 48 h; summary of the method: as §1
MCF7 = test: Cytotoxicity against human MCF7 cells after 48 hrs by SRB assay; settings: MCF7, 48 h; summary of the method: as §1
MDA-MB-231 = test: Cytotoxicity against human MDA-MB-231 cells after 48 hrs by SRB assay; settings: MDA-MB-231, 48 h; summary of the method: as §1
NCI-H460 = test: Cytotoxicity against human NCI-H460 cells after 48 hrs by SRB assay; settings: NCI-H460, 48 h; summary of the method: as §1
[13] = read-out: LC50 (the source's name)

CN1C(=O)C(=Cc2cn(Cc3ccc(Cl)cc3)c3ccccc23)C(=O)N(C)C1=O
GI50 [1]: 16.3 µM | CC50 [1, 13]: > 100 µM | GI50 (HOP-62): 10.7 µM | CC50 (HOP-62; [13]): > 100 µM | GI50 (IGROV-1): 2.88 µM | CC50 (IGROV-1; [13]): > 100 µM | GI50 (NCI-H23): 10.2 µM | LC50 (NCI-H23): > 100 µM | GI50 (SR): 70.3 µM | LC50 (lethal concentration, 50%) (SR): > 100 µM | GI50 (786-0): 6.9 µM | LC50 (786-0): > 100 µM | GI50 [2]: 0.16 µM | CC50 [2, 13]: > 100 µM | GI50 (COLO 205): 2.78 µM | CC50 (COLO 205; [13]): 29.5 µM | GI50 (NCI-H226 [3]): 1.26 µM | CC50 (NCI-H226 [3]; [13]): > 100 µM | GI50 (HCT-116): 4.47 µM | LC50 (HCT-116): > 100 µM | inhibition of growth at 10 µM (MDA-MB-468 [4]): -71% | GI50 (UACC-62): 2.06 µM | LC50 (UACC-62): > 100 µM | GI50 (MDA-MB-468 [5]): 0.06 µM | LC50 (MDA-MB-468 [5]): 0.7 µM | GI50 (SW-620): > 100 µM | CC50 (SW-620; [13]): > 100 µM | GI50 (LOX IMVI): 17.3 µM | CC50 (LOX IMVI; [13]): > 100 µM | inhibition of growth at 10 µM (A498 [6]): -94% | GI50 (SK-MEL-2): 2.84 µM | GI50 (BT-549): 12.5 µM | CC50 (BT-549; [13]): > 100 µM | GI50 (A498 [7]): 0.04 µM | LC50 (A498 [7]): 0.64 µM | GI50 (TK-10 [8]): 0.18 µM | CC50 (TK-10 [8]; [13]): 50.4 µM | GI50 (T47D): 3.53 µM | LC50 (T47D): > 100 µM | inhibition of growth at 10 µM [9]: -23% | CC50 (K562): > 100 µM | inhibition of growth at 10 µM (NCI-H226 [10]): -82% | GI50 (SF-295): 1.21 µM | LC50 (SF-295): > 100 µM | GI50 (SN12C): 92.1 µM | CC50 (SN12C; [13]): > 100 µM | GI50 (SNB-19): 18.3 µM | LC50 (SNB-19): > 100 µM | GI50 [11]: 2.01 µM | CC50 [11, 13]: > 100 µM | GI50 (OVCAR-8): 21.3 µM | CC50 (OVCAR-8; [13]): > 100 µM | inhibition of growth at 10 µM (TK-10 [12]): -26% | GI50 (SK-OV-3): 6.08 µM | LC50 (SK-OV-3): > 100 µM | GI50 (SK-MEL-5): > 100 µM | LC50 (SK-MEL-5): > 100 µM | GI50 (RXF 393): 12.5 µM | LC50 (lethal concentration, 50%) (RXF 393): > 100 µM | GI50 (MDA-MB-435): > 100 µM | LC50 (MDA-MB-435): > 100 µM | GI50 (MCF7): > 100 µM | LC50 (MCF7): > 100 µM | GI50 (MDA-MB-231): 12.2 µM | CC50 (MDA-MB-231; [13]): > 100 µM | GI50 (NCI-H460): 0.4 µM | CC50 (NCI-H460; [13]): > 100 µM
